One assay is filed under the species Homo sapiens. The experiment in a line: Prothrombin time activity, concentration required to double the time of clot formation in the prothrombin time assay. It is filed as functional. The essentials:
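Prothrombin time clotting assay run as described in a cited reference. The value is the compound concentration (μM) that doubles the time to clot formation. It is the mean of at least three separate experiments, with standard deviation under 20%.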

Assay [1] concerns the target Coagulation factor X (Homo sapiens) (UniProt P00742). The experiment in a line: Binding affinity for human Coagulation factor X. Put shortly:
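Apparent association constant with human factor Xa, determined by the method the paper cites. Each value is the mean of at least three separate experiments, with standard deviation under 20%.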

Assay [2] has as its target T1, Coagulation factor XII (Homo sapiens) (UniProt P00748).
T1 sequence (whole entry): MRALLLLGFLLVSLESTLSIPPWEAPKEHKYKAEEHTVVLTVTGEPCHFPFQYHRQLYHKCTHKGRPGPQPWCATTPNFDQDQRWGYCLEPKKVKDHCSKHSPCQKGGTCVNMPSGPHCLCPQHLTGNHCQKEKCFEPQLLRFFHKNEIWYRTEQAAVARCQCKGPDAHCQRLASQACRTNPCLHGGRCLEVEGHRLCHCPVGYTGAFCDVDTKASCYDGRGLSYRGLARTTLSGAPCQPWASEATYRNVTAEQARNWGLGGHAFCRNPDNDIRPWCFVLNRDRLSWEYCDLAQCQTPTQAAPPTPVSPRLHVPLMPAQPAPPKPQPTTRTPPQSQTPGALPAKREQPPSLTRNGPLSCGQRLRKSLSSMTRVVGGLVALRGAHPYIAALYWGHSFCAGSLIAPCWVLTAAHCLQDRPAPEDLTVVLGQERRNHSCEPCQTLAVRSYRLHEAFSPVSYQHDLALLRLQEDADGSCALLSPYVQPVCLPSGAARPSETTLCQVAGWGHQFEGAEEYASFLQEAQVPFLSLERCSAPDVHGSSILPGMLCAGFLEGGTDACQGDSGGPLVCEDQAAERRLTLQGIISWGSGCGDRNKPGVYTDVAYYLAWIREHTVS
The experiment in a line: Measured for apparent association constant (binding affinity) for Coagulation factor XII.

Assay [3] has as its target Vitamin K-dependent protein C (Homo sapiens) (UniProt P04070). The experiment in a line: Measured for apparent association constant (binding affinity) for activated protein C.
Assay [4] has as its target Urokinase-type plasminogen activator (Homo sapiens) (UniProt P00749). The experiment in a line: Measured for apparent association constant (binding affinity) for Urokinase-type plasminogen activator.
Assay [5] is described as follows: Measured for apparent association constant (binding affinity) for Factor IIa.
The target in assay [6] is Tissue-type plasminogen activator (Homo sapiens) (UniProt P00750). The experiment in a line: Measured for apparent association constant (binding affinity) for Tissue type plasminogen activator.
In assay [7] the target is Plasminogen (Homo sapiens) (UniProt P00747). The experiment in a line: Measured for apparent association constant (binding affinity) for plasmin.
The target in assay [8] is T2, Serine protease 1 (Bos taurus) (UniProt P00760).
T2 sequence (whole entry): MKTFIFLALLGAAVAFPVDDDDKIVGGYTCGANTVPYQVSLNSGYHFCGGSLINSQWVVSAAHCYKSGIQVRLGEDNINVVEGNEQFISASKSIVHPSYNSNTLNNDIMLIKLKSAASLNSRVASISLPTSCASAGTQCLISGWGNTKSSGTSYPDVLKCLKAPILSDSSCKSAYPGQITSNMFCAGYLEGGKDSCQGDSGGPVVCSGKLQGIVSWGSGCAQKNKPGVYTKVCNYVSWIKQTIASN
The experiment in a line: Measured for apparent association constant (binding affinity) for trypsin (bovine).

The target in assay [9] is Coagulation factor XI (Homo sapiens) (UniProt P03951). The experiment in a line: Measured for apparent association constant (binding affinity) for Coagulation factor XI.
The target in assay [10] is Prothrombin (Homo sapiens) (UniProt P00734). The experiment in a line: Measured for apparent association constant (binding affinity) for Coagulation factor II.

Sequence of Coagulation factor X (Homo sapiens) (P00742 41-179 limits assumed): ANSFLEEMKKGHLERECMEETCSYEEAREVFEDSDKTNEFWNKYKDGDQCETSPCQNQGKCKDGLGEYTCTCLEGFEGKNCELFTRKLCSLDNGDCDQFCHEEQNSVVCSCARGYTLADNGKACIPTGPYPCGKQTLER
Sequence of Coagulation factor X (Homo sapiens) (P00742 235-488 limits assumed): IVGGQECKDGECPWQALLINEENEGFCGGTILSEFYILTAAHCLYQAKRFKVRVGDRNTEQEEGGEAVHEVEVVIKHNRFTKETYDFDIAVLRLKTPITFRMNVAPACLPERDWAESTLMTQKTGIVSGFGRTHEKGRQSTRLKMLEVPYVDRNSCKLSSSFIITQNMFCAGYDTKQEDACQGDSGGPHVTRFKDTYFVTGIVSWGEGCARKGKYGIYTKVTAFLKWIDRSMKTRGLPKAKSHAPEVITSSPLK
Sequence of Vitamin K-dependent protein C (Homo sapiens) (P04070 43-197 limits assumed): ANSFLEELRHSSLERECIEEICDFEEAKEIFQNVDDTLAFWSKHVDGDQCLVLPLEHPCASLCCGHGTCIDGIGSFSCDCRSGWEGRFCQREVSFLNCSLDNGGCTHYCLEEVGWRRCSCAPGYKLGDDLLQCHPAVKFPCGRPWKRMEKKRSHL
Sequence of Vitamin K-dependent protein C (Homo sapiens) (P04070 212-461 limits assumed): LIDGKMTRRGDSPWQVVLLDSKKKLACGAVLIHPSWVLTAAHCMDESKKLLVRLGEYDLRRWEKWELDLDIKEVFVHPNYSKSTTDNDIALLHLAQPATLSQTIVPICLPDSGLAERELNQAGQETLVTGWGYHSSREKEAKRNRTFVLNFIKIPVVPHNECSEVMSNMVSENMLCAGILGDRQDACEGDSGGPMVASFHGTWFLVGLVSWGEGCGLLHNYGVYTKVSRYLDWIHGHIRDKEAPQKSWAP
Sequence of Coagulation factor XI (Homo sapiens) (P03951 19-387 limits assumed): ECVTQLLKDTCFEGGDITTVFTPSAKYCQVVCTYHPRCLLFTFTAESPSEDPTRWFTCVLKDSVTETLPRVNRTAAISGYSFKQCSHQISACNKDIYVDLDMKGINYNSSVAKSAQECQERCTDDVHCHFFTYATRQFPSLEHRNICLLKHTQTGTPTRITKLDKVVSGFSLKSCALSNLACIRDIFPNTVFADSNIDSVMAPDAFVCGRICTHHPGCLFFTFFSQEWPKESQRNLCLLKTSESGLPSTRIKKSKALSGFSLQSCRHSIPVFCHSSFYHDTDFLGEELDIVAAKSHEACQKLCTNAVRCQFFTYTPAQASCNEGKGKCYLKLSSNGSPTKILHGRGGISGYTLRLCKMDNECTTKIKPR
Sequence of Coagulation factor XI (Homo sapiens) (P03951 388-625 limits assumed): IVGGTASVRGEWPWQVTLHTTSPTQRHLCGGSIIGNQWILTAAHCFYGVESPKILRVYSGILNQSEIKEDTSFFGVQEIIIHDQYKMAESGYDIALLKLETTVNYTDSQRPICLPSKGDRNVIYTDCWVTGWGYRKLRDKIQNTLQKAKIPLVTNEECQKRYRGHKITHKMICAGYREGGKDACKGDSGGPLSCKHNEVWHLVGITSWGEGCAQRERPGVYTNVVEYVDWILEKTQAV
Sequence of Plasminogen (Homo sapiens) (P00747 whole entry, looked up): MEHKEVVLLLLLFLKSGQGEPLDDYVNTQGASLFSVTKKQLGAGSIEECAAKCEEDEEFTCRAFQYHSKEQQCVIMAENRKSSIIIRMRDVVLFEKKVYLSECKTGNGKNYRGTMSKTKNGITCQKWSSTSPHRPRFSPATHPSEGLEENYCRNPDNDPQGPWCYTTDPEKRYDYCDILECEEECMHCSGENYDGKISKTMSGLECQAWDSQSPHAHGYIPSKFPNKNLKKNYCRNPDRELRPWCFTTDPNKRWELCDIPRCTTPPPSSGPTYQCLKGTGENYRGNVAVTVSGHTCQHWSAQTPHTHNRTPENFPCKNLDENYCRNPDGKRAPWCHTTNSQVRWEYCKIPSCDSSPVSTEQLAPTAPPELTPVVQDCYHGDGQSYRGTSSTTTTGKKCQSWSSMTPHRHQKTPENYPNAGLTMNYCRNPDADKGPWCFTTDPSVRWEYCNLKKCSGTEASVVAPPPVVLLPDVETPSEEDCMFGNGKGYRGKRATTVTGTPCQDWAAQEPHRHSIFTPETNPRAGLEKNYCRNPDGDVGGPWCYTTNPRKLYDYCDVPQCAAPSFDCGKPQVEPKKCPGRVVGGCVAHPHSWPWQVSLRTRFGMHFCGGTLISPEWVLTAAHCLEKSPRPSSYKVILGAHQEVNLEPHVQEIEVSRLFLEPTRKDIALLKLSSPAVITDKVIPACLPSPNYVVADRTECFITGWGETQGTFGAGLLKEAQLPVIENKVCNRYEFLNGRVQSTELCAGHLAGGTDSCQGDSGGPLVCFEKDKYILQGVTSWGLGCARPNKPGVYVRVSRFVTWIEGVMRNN
Sequence of Tissue-type plasminogen activator (Homo sapiens) (P00750 36-562 limits assumed): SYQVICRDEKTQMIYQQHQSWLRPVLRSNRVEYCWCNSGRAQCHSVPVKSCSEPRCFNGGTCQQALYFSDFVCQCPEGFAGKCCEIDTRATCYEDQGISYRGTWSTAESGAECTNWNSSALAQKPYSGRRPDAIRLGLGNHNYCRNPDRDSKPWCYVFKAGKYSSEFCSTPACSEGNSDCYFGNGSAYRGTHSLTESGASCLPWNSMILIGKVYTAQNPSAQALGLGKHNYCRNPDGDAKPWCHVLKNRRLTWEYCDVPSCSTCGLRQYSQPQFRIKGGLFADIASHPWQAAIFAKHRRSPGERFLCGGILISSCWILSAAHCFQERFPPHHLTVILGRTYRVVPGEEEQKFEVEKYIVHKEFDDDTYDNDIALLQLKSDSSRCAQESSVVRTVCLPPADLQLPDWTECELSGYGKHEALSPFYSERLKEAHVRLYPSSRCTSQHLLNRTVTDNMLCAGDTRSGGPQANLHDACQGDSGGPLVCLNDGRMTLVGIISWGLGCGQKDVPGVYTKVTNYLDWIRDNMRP

For `COc1ccc(C(=O)Nc2ccccc2NC(=O)OC2CCN(c3ccncc3)CC2)cc1`, the PT in the assay listed under Homo sapiens amounted to 2.6 µM. Moreover, in [1], the K ass is 1.7e+07 l M-1.

Turning to `CCOc1ccc(C(=O)Nc2ccccc2NC(=O)NCC2CCN(c3ccncc3)CC2)cc1`, in the assay listed under Homo sapiens, the PT stood at 2.6 µM. In addition, in assay [1], the K ass was 1.5e+07 l M-1.

Turning to `CC(C)(C)c1ccc(C(=O)Nc2ccccc2NC(=O)NCC2CCN(c3ccncc3)CC2)cc1`, in assay [1], the K ass is 40000 l M-1.

For `COc1ccc(C(=O)Nc2ccc(O)cc2NC(=O)c2ccc(C(C)(C)C)cc2)cc1`, the PT in the assay listed under Homo sapiens was greater than 50 µM. Besides, the K ass in assay [1] was 6.6e+06 l M-1.

With `COc1ccc(C(=O)Nc2ccccc2NC(=O)c2ccc(-c3ccncc3)cc2)cc1`, the PT in the assay filed under Homo sapiens came to 9.5 µM. For the same compound, in assay [1], the K ass was 9.2e+06 l M-1.

In the assay listed under Homo sapiens, `COc1ccc(C(=O)Nc2ccccc2NC(=O)NC2CCN(c3ccncc3)CC2)cc1` showed a PT of 2.4 µM. Further, the K ass in [1] was 1.2e+07 l M-1.

Consider `COc1ccc(C(=O)Nc2ccccc2NC(=O)C2CCN(c3ccncc3)CC2)cc1`, for which the PT in the assay listed under Homo sapiens came out at 9.7 µM. Further, the K ass in assay [1] was 2.3e+06 l M-1.

As for `O=C(NCC1CCN(c2ccncc2)CC1)Nc1ccccc1NC(=O)c1ccccc1`, the PT in the assay listed under Homo sapiens is 6.2 µM. In addition, in assay [1], the K ass was 5.9e+06 l M-1.

Regarding `COc1ccc(C(=O)Nc2ccccc2NC(=O)NCC2CCN(c3ccncc3)CC2)cc1`, the PT in the assay listed under Homo sapiens worked out at 0.96 µM. For the same compound, the K ass in [2] is < 10000 l M-1; in assay [3], < 10000 l M-1; in [1], 6.2e+07 l M-1; in assay [4], < 10000 l M-1; in assay [5], < 10000 l M-1; in assay [6], < 10000 l M-1. Further, the K ass in [7], in [8] and in [9] was < 10000 l M-1 each time.

Turning to `COc1ccc(C(=O)Nc2ccccc2NC(=O)OCCC2CCN(c3ccncc3)CC2)cc1`, the PT in the assay listed under Homo sapiens was greater than 15 µM. Besides, in assay [1], the K ass is 2.5e+06 l M-1.

`O=C(NCC1CCN(c2ccncc2)CC1)Nc1ccccc1NC(=O)c1ccc(Cl)cc1`: the PT in the assay filed under Homo sapiens turned out to be 0.58 µM. Moreover, the K ass in [2] was < 10000 l M-1; in [10] it was 60000 l M-1; in assay [3], < 10000 l M-1; in assay [1], 1e+08 l M-1; in assay [4], < 10000 l M-1; in assay [7] it was 90000 l M-1. Moreover, the K ass in assay [8] and in assay [9] was < 10000 l M-1 throughout.

Regarding `COc1ccc(C(=O)Nc2ccccc2NC(=O)OCC2CCN(c3ccncc3)CC2)cc1`, in the assay filed under Homo sapiens, the PT is 1.9 µM. The K ass in assay [1] was 2e+07 l M-1.

In the assay filed under Homo sapiens, `CC(C)(C)c1ccc(C(=O)Nc2cc(C(=O)O)ccc2NC(=O)c2cccc(C(=N)N)c2)cc1` displayed a PT of 0.83 µM. Also, in [1], the K ass was 4.7e+08 l M-1.
